Laboratory results reported in PubChem BioAssay AID493134 (Broad Institute, 2011).
Values joined by “and” are separate entries in the source; they are usually repeats but may differ in a detail not shown here. Identical values can stand only once. Active and inactive are the calls of the source.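 Rule for the calls: active = growth inhibition with fitted half-maximal dose at or below ten times the top tested dose; inconclusive = flat curve with inhibition of 30 to 70%, or poor fit; inactive = the rest.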

Test system: not listed separately
Assay: single-agent antifungal activity, Candida albicans – CaCi-2 strain, Alamar Blue, dry powder, set 7, counter-screen for antifungal drug resistance project, dose response (AID 493134)
Details: C. albicans CaCi-2 growth, Alamar Blue fluorescence, 48 h; at 19.5 µM (top of the series)
In short: (§1)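 Test system: fluconazole-resistant clinical Candida albicans isolate CaCi-2; Medium: fluconazole-free RPMI-based defined medium; Incubation: 48 h compound exposure at 37 °C; Technique: Alamar Blue fluorescence, 544/590 nm.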
For `COC(=O)Cn1nc(-c2cncnc2)c2ccccc21`, the activity change, negative = inhibition was 7.98% (inactive).

Same assay, conditions: C. albicans CaCi-2 growth, Alamar Blue fluorescence, 48 h; at 26 µM (top of the series)
For `COC(=O)Cn1nc(-c2ccccc2)c2cc(C)ccc21`, the activity change, negative = inhibition was 2.54% (inactive). With `COC(=O)Cn1nc(-c2ccccc2C)c2ccccc21` the activity change, negative = inhibition was -21.2% (inactive). In the case of `COC(=O)Cn1nc(-c2cccc(F)c2)c2ccccc21`, the activity change, negative = inhibition is reported as 16% (inactive). For `COC(=O)Cn1nc(-c2ccccc2)c2ccccc21`, the activity change, negative = inhibition was -5.47% (inactive). In the case of `COC(=O)Cn1nc(-c2ccc(C(F)(F)F)cc2)c2ccccc21`, the activity change, negative = inhibition is reported as 4.42% (inactive). With `O=C(Cn1nc(-c2ccccc2)c2ccccc21)Oc1ccccc1` the activity change, negative = inhibition was 6.4% (inactive). In the case of `N#CCn1nc(-c2ccccc2)c2ccccc21`, the activity change, negative = inhibition is reported as 11% (inactive). In the case of `COC(=O)Cn1nc(-c2cccc(C)c2)c2ccccc21`, the activity change, negative = inhibition is reported as 7.2% (inactive). In the case of `c1ccc(-c2nn(Cc3nn[nH]n3)c3ccccc23)cc1`, the activity change, negative = inhibition is reported as 9.64% (inactive). With `CCOC(=O)Cn1nc(-c2ccccc2)c2ccccc21` the activity change, negative = inhibition was -5.31% (inactive). With `COC(=O)Cn1nc(-c2ccccc2)c2cc(F)ccc21` the activity change, negative = inhibition was -6.49% (inactive). With `COC(=O)Cn1nc(-c2ccccc2)c2ccc(C#N)cc21` the activity change, negative = inhibition was 21.8% (inactive). With `O=C(Cn1c2ccccc2c2nc3n(c(=O)c21)CCS3)N1CCCC1` the activity change, negative = inhibition was -14.3% (inactive) and -26.7% (inactive). For `COC(=O)Cn1nc(-c2ccccc2)c2ccc(C)cc21`, the activity change, negative = inhibition was 0.047% (inactive). With `COC(=O)Cn1nc(-c2ccccc2)c2ccc(OC)cc21` the activity change, negative = inhibition was -26.5% (inactive). In the case of `COCCn1nc(-c2ccccc2)c2ccccc21`, the activity change, negative = inhibition is reported as -0.717% (inactive). For `CC(C)(C)OC(=O)Cn1nc(-c2ccccc2)c2ccccc21`, the activity change, negative = inhibition was -0.465% (inactive). With `COC(=O)Cn1nc(-c2cccc(OC)c2)c2ccccc21` the activity change, negative = inhibition was -0.691% (inactive). In the case of `COC(=O)Cn1nc(-c2ccccc2)c2ccc(F)cc21`, the activity change, negative = inhibition is reported as 5.28% (inactive). With `CN(C)C(=O)Cn1nc(-c2ccccc2)c2ccccc21` the activity change, negative = inhibition was -25% (inactive). With `CC(C)OC(=O)Cn1nc(-c2ccccc2)c2ccccc21` the activity change, negative = inhibition was -0.006% (inactive). In the case of `COC(=O)Cn1nc(-c2ccccc2OC)c2ccccc21`, the activity change, negative = inhibition is reported as -23.3% (inactive).

Test system: C. albicans CaCi-2 (fluconazole-resistant clinical isolate) growth, Alamar Blue fluorescence, 48 h
Assay: as above
Details: not given
In short: as §1
For `COC(=O)Cn1c2ccccc2c2nc3n(c(=O)c21)CCS3`, the AC50 was > 26 µM (inactive). In the case of `COC(=O)Cn1nc(-c2ccccc2)c2cc(OC)ccc21`, the AC50 is reported as 20.3 µM. `COC(=O)Cn1nc(-c2ccccc2)c2ccc(C(F)(F)F)cc21` showed an AC50 of 16.4 µM.
